In one assay the test system is Pseudomonas aeruginosa. Put plainly: Antimicrobial activity against Pseudomonas aeruginosa ATCC 27853 after 18 hrs by microdilution method. It is filed as functional. Particulars: ATCC 27853, 18 h; call rule not given here.
Assay [1] is described as follows: Binding affinity to Escherichia coli rRNA A site after 30 mins by luciferase transcription/translation assay. The method in brief: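 Coupled bacterial transcription-translation run in E. coli extract. IC50 taken from 2 replicate experiments per compound, each in duplicate (14%).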
In a further assay the test system is Escherichia coli. The experiment in a line: Antimicrobial activity against Escherichia coli ATCC 25922 after 18 hrs by microdilution method. It is filed as functional. Particulars: ATCC 25922, 18 h.
A short description of assay [2]: Binding affinity to 2AP-labeled duplex RNA oligonucleotide ribosomal decoding site (unknown origin) by fluorescence spectrophotometry. The method in brief: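 Decoding-site RNA model oligonucleotide with 2-aminopurine replacing flexible A1492. Binding followed by enhancement of 2AP fluorescence emission. Values averaged from 3 replicate experiments per compound (10%).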

The subject of the next assay is Staphylococcus aureus. Put plainly: Antimicrobial activity against Staphylococcus aureus ATCC 29213 after 18 hrs by microdilution method. It is filed as functional. Particulars: ATCC 29213, 18 h. On the technique in general: Broth dilution looks for growth in wells or tubes with falling amounts of substance.

The source of these data is ChEMBL document CHEMBL3112542, “Synthesis of triazole-functionalized 2-DOS analogues and their evaluation as A-site binders” (Bioorg Med Chem Lett, 2014).

In brackets after ≈: the same amount, converted by molar mass.

The term MIC denotes the lowest concentration found to suppress growth. High values mean a need for much substance, low ones inhibition by little substance. What is called IC50 is the midpoint of a concentration-inhibition curve. The low end stands for greater potency, the high end for weaker potency. For orientation: EC50 means the midpoint of the concentration-response curve. Consider `NCC[C@H](O)C(=O)N[C@H]1C[C@@H](N)[C@H](O)[C@@H](O)[C@@H]1O`, for which the MIC is greater than 840 µg/mL against Pseudomonas aeruginosa, greater than 840 µg/mL against Escherichia coli and 52.5 µg/mL (≈ 199 µM) against Staphylococcus aureus. In assay [1], the IC50 stood at 475 µM. The EC50 in assay [2] (read-out: EC50) stood at 8.7 µM.

With `N[C@@H]1C[C@H](N)[C@@H](O)[C@H](OCc2cn(CCO)nn2)[C@H]1OCC(=O)N1CCCCC1`, the MIC against Pseudomonas aeruginosa is greater than 1000 µg/mL; against Escherichia coli it was greater than 1000 µg/mL; with Staphylococcus aureus, 129 µg/mL (≈ 313 µM). This compound also displayed an IC50 in assay [1] of 730 µM. Further, the EC50 in assay [2] (read-out: EC50) was found to be 3 µM.

Turning to `NCC[C@H](O)C(=O)N[C@H]1C[C@@H]2[C@H](OCc3cnnn32)[C@@H](O)[C@@H]1O`, the MIC in the assay with Pseudomonas aeruginosa is greater than 820 µg/mL; in the assay with Escherichia coli it was greater than 820 µg/mL; in the assay on Staphylococcus aureus it was 102 µg/mL (≈ 312 µM). This compound also displayed a 50% inhibitory concentration (IC50) in assay [1] of 104 µM. The EC50 in assay [2] (read-out: EC50) is 0.017 µM.

Regarding `N[C@H]1C[C@@H](n2cc(CO)nn2)[C@H](O)[C@@H](O)[C@@H]1O`, the MIC is greater than 700 µg/mL in the assay on Pseudomonas aeruginosa, greater than 700 µg/mL in the assay on Escherichia coli and 88 µg/mL (≈ 360 µM) against Staphylococcus aureus. For the same compound, in assay [1], the IC50 is 468 µM. In addition, in assay [2], the EC50 result is reported as “Not Active”.

Regarding `NCC[C@H](O)C(=O)N[C@H]1C[C@@H](n2cc(CO)nn2)[C@H](O)[C@@H](O)[C@@H]1O`, the MIC is greater than 1000 µg/mL in the assay on Pseudomonas aeruginosa, greater than 1000 µg/mL in the assay on Escherichia coli and 60 µg/mL (≈ 174 µM) against Staphylococcus aureus. This compound also yielded an IC50 in assay [1] of 66.5 µM. Also, in assay [2], the EC50 result was “Not Active”.

As for `N[C@@H]1C[C@H](NC(=O)NCCO)[C@@H](O)[C@H](OCC(=O)N2CCOCC2)[C@H]1OCc1cn(CCO)nn1`, the MIC against Pseudomonas aeruginosa worked out at 157 µg/mL (≈ 313 µM); in the assay with Escherichia coli, 235 µg/mL (≈ 469 µM); against Staphylococcus aureus, 78 µg/mL (≈ 156 µM). Also, the IC50 in assay [1] turned out to be 22.6 µM. Also, the EC50 in assay [2] (read-out: EC50) stood at 62 µM.

For the compound `N[C@H]1C[C@@H]2[C@H](OCc3cnnn32)[C@@H](O)[C@@H]1O` (single isomer, unassigned), the MIC in the assay on Pseudomonas aeruginosa was 283 µg/mL (≈ 1250 µM); with Escherichia coli, 283 µg/mL (≈ 1250 µM); with Staphylococcus aureus it was greater than 565 µg/mL. The IC50 in assay [1] was 317 µM. The EC50 in assay [2] (read-out: EC50) was determined as 53 µM.

Regarding `NCCCC(=O)N[C@H]1C[C@@H]2[C@H](OCc3cnnn32)[C@@H](O)[C@@H]1O`, the MIC was greater than 870 µg/mL with Pseudomonas aeruginosa, greater than 870 µg/mL against Escherichia coli and 109 µg/mL (≈ 350 µM) against Staphylococcus aureus. The concentration for half-maximal inhibition (IC50) in assay [1] was 55.5 µM. Further, in assay [2] (read-out: EC50), the EC50 turned out to be 22.4 µM.
